The values below come from ChEMBL document CHEMBL1154114, “7-((4-Substituted)piperazin-1-yl) derivatives of ciprofloxacin: synthesis and in vitro biological evaluation as potential antitumor agents” (Bioorg Med Chem, 2009).

One data set has as its system PC-3. Description: Antitumor activity against human PC3 cells after 5 days by MTT assay. Format: functional, cell-based. The note with it: PC-3, 120 h. The method in brief:
(§1)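 Five human cancer lines (prostate PC-3, glioblastoma U373-MG, colorectal LoVo, NSCLC A549, breast MCF-7) plated at 10⁴ to 3×10⁴ cells/mL depending on cell type, allowed 24 h to attach, then cultured 120 h with or without drug at nine concentrations. MTT reduction to formazan read at 570 nm (reference 630 nm).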
A general note: Tetrazolium assays rely on reduction of a dye to a coloured formazan, in cell work by metabolically active cells.
In general, IC50 refers to the concentration that gives 50% inhibition. Higher therefore signals weaker potency in that assay. `CCCCCC(=O)OCC(=O)N1CCN(c2cc3c(cc2F)c(=O)c(C(=O)O)cn3C2CC2)CC1` gave an IC50 of 14 µM.
Same read-out and setting: the same measure for `CCC(=O)N1CCN(c2cc3c(cc2F)c(=O)c(C(=O)O)cn3C2CC2)CC1`: 352 µM; for `CCCCCCCCCC(=O)OCC(=O)N1CCN(c2cc3c(cc2F)c(=O)c(C(=O)O)cn3C2CC2)CC1`: 416 µM.
The compound `CCCC(=O)OCC(=O)N1CCN(c2cc3c(cc2F)c(=O)c(C(=O)O)cn3C2CC2)CC1` gave a half-inhibitory concentration (IC50) of 715 µM. This IC50 lies about 1.7-fold higher than the previous one.
`CCCCCCCCCCCCOC(=O)N1CCN(c2cc3c(cc2F)c(=O)c(C(=O)O)cn3C2CC2)CC1` displayed an IC50 of 217 µM. This IC50 lies about 3.3-fold lower than the previous one.
On to `CCCCCCCCCOC(=O)N1CCN(c2cc3c(cc2F)c(=O)c(C(=O)O)cn3C2CC2)CC1`, for which the IC50 was determined as 30 µM.
Still for that read-out and setting: to `CCCCCCCC(=O)OCC(=O)N1CCN(c2cc3c(cc2F)c(=O)c(C(=O)O)cn3C2CC2)CC1` belongs 23 µM.
`CCCCCCCCCCCC(=O)OCC(=O)N1CCN(c2cc3c(cc2F)c(=O)c(C(=O)O)cn3C2CC2)CC1` showed an IC50 of 3 µM.
On the same count and under the same terms, to `CC(=O)N1CCN(c2cc3c(cc2F)c(=O)c(C(=O)O)cn3C2CC2)CC1` belongs 680 µM.
Same read-out and setting: the same measure for `CCCCCCCCC(=O)OCC(=O)N1CCN(c2cc3c(cc2F)c(=O)c(C(=O)O)cn3C2CC2)CC1`: 257 µM.
Still for that read-out and setting: the same measure for `CCCCCCCCCCCCCCCC(=O)OCC(=O)N1CCN(c2cc3c(cc2F)c(=O)c(C(=O)O)cn3C2CC2)CC1`: 30 µM.

System in a further data set: not listed separately
The experiment in a line: Stability in phosphate buffer of pH 7.4 after 6 days. It is filed as physicochemical. The note with it: read-out: Stability. The method in brief: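 Compound dissolved at 1 mM in DMSO, diluted with phosphate buffer pH 7.4 to 1 mL, incubated sealed at 37 °C for 6 days. A t0 aliquot was held at 4 °C. HPLC with 280 nm detection and duplicate injections, with expected degradation products as references. Stability is taken as compound peak area over (compound + degradation product) peak area.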
Consider `CCCCCCCCCCCCCCCC(=O)N1CCN(c2cc3c(cc2F)c(=O)c(C(=O)O)cn3C2CC2)CC1`, for which the remaining at 144 h came out at 100%.
On the same count and under the same terms, the same measure for `CCCCCC(=O)OCC(=O)N1CCN(c2cc3c(cc2F)c(=O)c(C(=O)O)cn3C2CC2)CC1`: above 99%; for `CCCC(=O)OCC(=O)N1CCN(c2cc3c(cc2F)c(=O)c(C(=O)O)cn3C2CC2)CC1`: 100%; for `CCCCCCCC(=O)OCC(=O)N1CCN(c2cc3c(cc2F)c(=O)c(C(=O)O)cn3C2CC2)CC1`: above 97%.
Consider `CCCCCCCCCCCC(=O)OCC(=O)N1CCN(c2cc3c(cc2F)c(=O)c(C(=O)O)cn3C2CC2)CC1`, for which the remaining at 144 h was above 98%.

Another data set concerns A549. The experiment in a line: Antitumor activity against human A549 cells after 5 days by MTT assay. It is filed as functional, cell-based. The note with it: A549, 120 h. The method in brief: as §1
In the case of `CCCCCC(=O)OCC(=O)N1CCN(c2cc3c(cc2F)c(=O)c(C(=O)O)cn3C2CC2)CC1`, the IC50 was 20 µM.
Turning to `CCC(=O)N1CCN(c2cc3c(cc2F)c(=O)c(C(=O)O)cn3C2CC2)CC1`, the IC50 is 402 µM.
The same measure, in the same setting: the same measure for `CCCCCCCCCC(=O)OCC(=O)N1CCN(c2cc3c(cc2F)c(=O)c(C(=O)O)cn3C2CC2)CC1`: 273 µM.
Same read-out and setting: to `CCCC(=O)OCC(=O)N1CCN(c2cc3c(cc2F)c(=O)c(C(=O)O)cn3C2CC2)CC1` belongs 456 µM; to `CCCCCCCCCCCCOC(=O)N1CCN(c2cc3c(cc2F)c(=O)c(C(=O)O)cn3C2CC2)CC1`, 273 µM.
The same measure, in the same setting: the same measure for `CCCCCCCCCOC(=O)N1CCN(c2cc3c(cc2F)c(=O)c(C(=O)O)cn3C2CC2)CC1`: 38 µM.
On to `CCCCCCCC(=O)OCC(=O)N1CCN(c2cc3c(cc2F)c(=O)c(C(=O)O)cn3C2CC2)CC1`, for which the 50% inhibitory concentration (IC50) is 16 µM.
The same measure, in the same setting: the same measure for `CCCCCCCCCCCC(=O)OCC(=O)N1CCN(c2cc3c(cc2F)c(=O)c(C(=O)O)cn3C2CC2)CC1`: 15 µM.
The compound `CC(=O)N1CCN(c2cc3c(cc2F)c(=O)c(C(=O)O)cn3C2CC2)CC1` registered an IC50 of 584 µM.
On the same count and under the same terms, to `CCCCCCCCC(=O)OCC(=O)N1CCN(c2cc3c(cc2F)c(=O)c(C(=O)O)cn3C2CC2)CC1` belongs 216 µM; to `CCCCCCCCCCC(=O)OCC(=O)N1CCN(c2cc3c(cc2F)c(=O)c(C(=O)O)cn3C2CC2)CC1`, above 1000 µM; to `CCCCCCCCCCCCCCCC(=O)OCC(=O)N1CCN(c2cc3c(cc2F)c(=O)c(C(=O)O)cn3C2CC2)CC1`, 112 µM.

A further data set concerns MCF7. Description: Antitumor activity against human MCF7 cells after 5 days by MTT assay. Format: functional, cell-based. The note with it: MCF7, 120 h. The method in brief: as §1
Compound `CCCCCC(=O)OCC(=O)N1CCN(c2cc3c(cc2F)c(=O)c(C(=O)O)cn3C2CC2)CC1` had an IC50 of 72 µM.
Same read-out and setting: the same measure for `CCC(=O)N1CCN(c2cc3c(cc2F)c(=O)c(C(=O)O)cn3C2CC2)CC1`: 727 µM; for `CCCCCCCCCC(=O)OCC(=O)N1CCN(c2cc3c(cc2F)c(=O)c(C(=O)O)cn3C2CC2)CC1`: 353 µM.
On the same count and under the same terms, the same measure for `CCCC(=O)OCC(=O)N1CCN(c2cc3c(cc2F)c(=O)c(C(=O)O)cn3C2CC2)CC1`: 1000 µM; for `CCCCCCCCCCCCOC(=O)N1CCN(c2cc3c(cc2F)c(=O)c(C(=O)O)cn3C2CC2)CC1`: 200 µM.
Still for that read-out and setting: to `CCCCCCCCCOC(=O)N1CCN(c2cc3c(cc2F)c(=O)c(C(=O)O)cn3C2CC2)CC1` belongs 35 µM; to `CCCCCCCC(=O)OCC(=O)N1CCN(c2cc3c(cc2F)c(=O)c(C(=O)O)cn3C2CC2)CC1`, 818 µM.
For the compound `CCCCCCCCCCCC(=O)OCC(=O)N1CCN(c2cc3c(cc2F)c(=O)c(C(=O)O)cn3C2CC2)CC1`, the IC50 turned out to be 621 µM. This IC50 and that of the compound before are within 1.5-fold of each other.
The compound `CC(=O)N1CCN(c2cc3c(cc2F)c(=O)c(C(=O)O)cn3C2CC2)CC1` showed an IC50 of 803 µM.
Regarding `CCCCCCCCC(=O)OCC(=O)N1CCN(c2cc3c(cc2F)c(=O)c(C(=O)O)cn3C2CC2)CC1`, the midpoint of inhibition, the IC50, lay at 255 µM.
On the same count and under the same terms, the same measure for `CCCCCCCCCCC(=O)OCC(=O)N1CCN(c2cc3c(cc2F)c(=O)c(C(=O)O)cn3C2CC2)CC1`: 816 µM; for `CCCCCCCCCCCCCCCC(=O)OCC(=O)N1CCN(c2cc3c(cc2F)c(=O)c(C(=O)O)cn3C2CC2)CC1`: 56 µM.

Another data set concerns LoVo. Description: Antitumor activity against human LoVo cells after 5 days by MTT assay. It is filed as functional, cell-based. The note with it: 120 h. A digest of the protocol: as §1
The compound `CCCCCC(=O)OCC(=O)N1CCN(c2cc3c(cc2F)c(=O)c(C(=O)O)cn3C2CC2)CC1` displayed a half-maximal inhibitory concentration (IC50) of 27 µM. That is a double-digit micromolar value.
On the same count and under the same terms, to `CCC(=O)N1CCN(c2cc3c(cc2F)c(=O)c(C(=O)O)cn3C2CC2)CC1` belongs 306 µM.
`CCCCCCCCCC(=O)OCC(=O)N1CCN(c2cc3c(cc2F)c(=O)c(C(=O)O)cn3C2CC2)CC1` showed an IC50 of 317 µM.
Still for that read-out and setting: the same measure for `CCCC(=O)OCC(=O)N1CCN(c2cc3c(cc2F)c(=O)c(C(=O)O)cn3C2CC2)CC1`: 613 µM.
As for `CCCCCCCCCCCCOC(=O)N1CCN(c2cc3c(cc2F)c(=O)c(C(=O)O)cn3C2CC2)CC1`, the IC50 is 347 µM.
For `CCCCCCCCCOC(=O)N1CCN(c2cc3c(cc2F)c(=O)c(C(=O)O)cn3C2CC2)CC1`, the IC50 stood at 30 µM.
`CCCCCCCC(=O)OCC(=O)N1CCN(c2cc3c(cc2F)c(=O)c(C(=O)O)cn3C2CC2)CC1` yielded an IC50 of 29 µM.
Same read-out and setting: to `CCCCCCCCCCCC(=O)OCC(=O)N1CCN(c2cc3c(cc2F)c(=O)c(C(=O)O)cn3C2CC2)CC1` belongs 39 µM.
The same measure, in the same setting: to `CC(=O)N1CCN(c2cc3c(cc2F)c(=O)c(C(=O)O)cn3C2CC2)CC1` belongs 323 µM; to `CCCCCCCCC(=O)OCC(=O)N1CCN(c2cc3c(cc2F)c(=O)c(C(=O)O)cn3C2CC2)CC1`, 267 µM.
Same read-out and setting: to `CCCCCCCCCCC(=O)OCC(=O)N1CCN(c2cc3c(cc2F)c(=O)c(C(=O)O)cn3C2CC2)CC1` belongs 828 µM; to `CCCCCCCCCCCCCCCC(=O)OCC(=O)N1CCN(c2cc3c(cc2F)c(=O)c(C(=O)O)cn3C2CC2)CC1`, 75 µM.

System in the next data set: not listed separately
The experiment in a line: Antitumor activity against human U373MG cells after 5 days by MTT assay. It is filed as functional, cell-based, U-373MG ATCC. The note with it: U373 MG, 120 h. The method in brief: as §1
Consider `CCCCCC(=O)OCC(=O)N1CCN(c2cc3c(cc2F)c(=O)c(C(=O)O)cn3C2CC2)CC1`, for which the IC50 came to 28 µM.
The compound `CCC(=O)N1CCN(c2cc3c(cc2F)c(=O)c(C(=O)O)cn3C2CC2)CC1` came in with an IC50 of 279 µM.
`CCCCCCCCCC(=O)OCC(=O)N1CCN(c2cc3c(cc2F)c(=O)c(C(=O)O)cn3C2CC2)CC1`: the midpoint of inhibition, the IC50, lay at 291 µM.
For `CCCC(=O)OCC(=O)N1CCN(c2cc3c(cc2F)c(=O)c(C(=O)O)cn3C2CC2)CC1`, inhibition was half-maximal at 586 µM (IC50).
Still for that read-out and setting: the same measure for `CCCCCCCCCCCCOC(=O)N1CCN(c2cc3c(cc2F)c(=O)c(C(=O)O)cn3C2CC2)CC1`: 94 µM; for `CCCCCCCCCOC(=O)N1CCN(c2cc3c(cc2F)c(=O)c(C(=O)O)cn3C2CC2)CC1`: 283 µM.
Compound `CCCCCCCC(=O)OCC(=O)N1CCN(c2cc3c(cc2F)c(=O)c(C(=O)O)cn3C2CC2)CC1` returned an IC50 of 53 µM.
On the same count and under the same terms, the same measure for `CCCCCCCCCCCC(=O)OCC(=O)N1CCN(c2cc3c(cc2F)c(=O)c(C(=O)O)cn3C2CC2)CC1`: 49 µM.
With `CC(=O)N1CCN(c2cc3c(cc2F)c(=O)c(C(=O)O)cn3C2CC2)CC1`, the IC50 was found to be 535 µM.
Same read-out and setting: the same measure for `CCCCCCCCC(=O)OCC(=O)N1CCN(c2cc3c(cc2F)c(=O)c(C(=O)O)cn3C2CC2)CC1`: 272 µM; for `CCCCCCCCCCC(=O)OCC(=O)N1CCN(c2cc3c(cc2F)c(=O)c(C(=O)O)cn3C2CC2)CC1`: above 1000 µM.
Turning to `CCCCCCCCCCCCCCCC(=O)OCC(=O)N1CCN(c2cc3c(cc2F)c(=O)c(C(=O)O)cn3C2CC2)CC1`, the IC50 came to 119 µM.
